UHRF1 binding – UHRF1 methyl-DNA binding inhibition. inhibition, % at 4.4 µM. UHRF1 binding to methylated oligo, TR-FRET. 0.75% of 370,000 active. Q96T88; in the data active = inhibition above about 21%;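 note: UHRF1 SRA domain binding a hemimethylated CpG hairpin DNA probe; 0% = median of test compound wells and 100% = reference inhibitor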
Target sequence (Q96T88 whole entry, looked up, the tested form may be a part): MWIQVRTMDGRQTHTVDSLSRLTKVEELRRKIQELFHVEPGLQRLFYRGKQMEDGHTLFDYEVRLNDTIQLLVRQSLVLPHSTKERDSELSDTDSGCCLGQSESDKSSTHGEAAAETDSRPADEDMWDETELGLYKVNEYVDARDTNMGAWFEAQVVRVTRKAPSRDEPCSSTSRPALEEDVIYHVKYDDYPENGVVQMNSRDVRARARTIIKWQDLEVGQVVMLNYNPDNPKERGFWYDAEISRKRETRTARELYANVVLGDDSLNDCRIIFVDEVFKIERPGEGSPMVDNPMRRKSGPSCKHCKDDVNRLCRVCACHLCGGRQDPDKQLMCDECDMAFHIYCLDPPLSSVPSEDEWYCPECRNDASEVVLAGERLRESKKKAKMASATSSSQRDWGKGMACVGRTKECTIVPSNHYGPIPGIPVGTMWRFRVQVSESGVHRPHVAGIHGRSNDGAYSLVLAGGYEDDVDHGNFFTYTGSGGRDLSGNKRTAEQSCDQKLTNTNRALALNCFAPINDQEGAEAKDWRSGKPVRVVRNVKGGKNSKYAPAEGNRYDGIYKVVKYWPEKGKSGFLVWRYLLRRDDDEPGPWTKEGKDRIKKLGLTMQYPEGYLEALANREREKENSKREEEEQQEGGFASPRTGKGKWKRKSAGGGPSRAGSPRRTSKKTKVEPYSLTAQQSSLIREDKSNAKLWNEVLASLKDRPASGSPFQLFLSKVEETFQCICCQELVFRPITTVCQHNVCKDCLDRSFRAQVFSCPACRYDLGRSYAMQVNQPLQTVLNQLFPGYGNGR
TDP2 absorb – blocks human TDP2 phosphodiesterase activity; recombinant TDP2, T5PNP hydrolysis, p-nitrophenol absorbance 415 nm; inhibition, % at 12.8 µM; 0.34% of 370,000 active;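 active = inhibition above the mean of all tested compounds plus 3 SD, set per campaign, cut at about 25% in these data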;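 note: 0% = DMSO with enzyme and 100% = buffer with substrate but no TDP2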
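Read-out basis: percent inhibition. System: recombinant human TDP2. Buffer or medium: Mg2+-containing Tris-HCl buffer, pH 7.5. Repeats: single replicate. Timing: reaction 2 h, 37 °C. Benchmarks: high control without enzyme, low control DMSO plus TDP2. Probe or stimulus: 5 mM T5PNP. Doses: 12.8 µM only. Measured by: epi absorbance of p-nitrophenol freed from T5PNP by hydrolysis.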
MBD2 inh – inhibitors of human MBD2 binding to methylated oligonucleotide; inhibition, % at 4.4 µM; TR-FRET; AID 686964; Q9UBB5; 0.31% of 370,000 active; in the data active = inhibition above about 13%
LEDGF integ inh – blocks HIV-1 LEDGF/p75-dependent DNA integration. TR-FRET IN-LEDGF/p75 DNA integration, Eu/Cy5. inhibition, % at 3.7 µM. 0.64% of 370,000 active. AID 743269;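 active = inhibition above the screen-wide mean plus 3 SD, cut at about 13% in these data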;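 note: signal is the Cy5 over europium emission ratio at 671 and 618 nm; 0% = plate median of compound wells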
IN multimer up – HIV-1 integrase multimerization activation, counter-screen; shares compounds with LEDGF integ inh; TR-FRET HIV-1 integrase multimerization, biochemical; activation, % at 7.7 µM; 17% of 2,000 active; in the data active = activation above about 8.9%
TR-FRET interf – TR-FRET optical interference, LEDGF/p75 integration counter-screen; 2,000 tested, under 10 active; inhibition, % at 7.7 µM; TR-FRET optical interference counterscreen, HIV-1 IN multimerization; AID 1053135; shares compounds with LEDGF integ inh;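 active = inhibition above the mean over all tested compounds plus 3 SD, which no compound reached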;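 note: 0% = integrase with antibodies and DMSO and 100% = antibodies without integrase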
LEDGF integ conf – LEDGF/p75-dependent HIV-1 integration inhibition, confirmation; shares compounds with LEDGF integ inh; TR-FRET LEDGF/p75-dependent HIV-1 integration, biochemical; inhibition, % at 3.7 µM; 36% of 2,000 active; in the data active = inhibition above about 14%
* hit, by the source's call; / = no result given. Most compounds without a hit are left out; they make up all but 1.6% or so of the library.

SMILES	UHRF1 binding	TDP2 absorb	MBD2 inh	LEDGF integ inh	IN multimer up	TR-FRET interf	LEDGF integ conf
NC(=O)CC1Nc2cccc3cccc(c23)NC1=O (stereo not given)	-2.0	9.8	-2.3	18.7*	35.3*	-125.7	31.5*
CCN1CCN(c2cc(C)c3cc(NC(=S)N4CCOCC4)ccc3n2)CC1	-1.5	2.4	5.5	21.1*	0.5	-2.5	-5.7
CC(C)(C)c1ccc(CNc2cc(N3CCOCC3)ccc2[N+](=O)[O-])cc1	-2.3	-2.6	-5.8	-3.6	/	/	/
C/C(=N\NC(=O)c1cc(-c2ccco2)nc2ccccc12)c1cccnc1	-2.4	-7.9	-2.9	63.7*	1.1	-5.5	0.2
CCN(C(=O)c1cccc2c1-c1ccccc1C2=O)c1ccccc1	1.9	3.9	2.8	0.6	/	/	/
CCN(Cc1ccccc1)c1cc2c(c3c1ccn3C)C1CCC2O1 (stereo not given)	-1.8	13.4	1.8	13.4*	1.4	-6.9	-10.5
Cc1c(-c2cccc(Cl)c2)nc2ccccc2c1C(=O)NC1CC1	3.1	-3.7	0.1	21.0*	0.0	0.0	-3.2
COCCn1c(C)cc(C(=O)CSc2nnc3ccccn23)c1C	2.6	13.5	1.9	15.0*	-2.0	10.0	32.9*
Cc1ccc(-n2nc(C)c3c2OC(N)=C(C#N)C3c2ccco2)cc1 (stereo not given)	-12.0	6.9	-7.2	1.2	/	/	/
CC(=O)Nc1ccc(-c2ccnc3c2CC(C)(C(=O)NCC2CCOCC2)O3)cc1 (stereo not given)	1.5	1.6	4.1	-3.3	/	/	/
N#C/C(=C\c1ccc([N+](=O)[O-])o1)C(=O)Nc1ccc(F)cc1	1.2	11.6	-0.8	21.0*	0.9	-3.4	11.9
O=C1C2C3C=CC(CC3)C2C(=O)N1c1ccc(F)cc1 (stereo not given)	-0.5	8.4	-0.4	-2.7	/	/	/
CC1CC(C)CN(S(=O)(=O)c2ccc(NC(=O)C3COc4ccccc4O3)cc2)C1 (stereo not given)	0.4	-4.7	1.6	2.2	/	/	/
Cc1ccc(-n2nnc3c(=O)n(CC(=O)NCc4ccccc4)cnc32)cc1	1.5	-10.3	3.0	-1.5	/	/	/
O=C(NC1CC1)c1sc2cc(F)ccc2c1Cl	-0.7	3.7	-1.2	20.8*	0.3	-1.4	2.0
COC(=O)C1=C(C)NC2=C(C(=O)CCC2)C1c1cn(Cc2ccc(Br)cc2)nc1-c1ccccc1 (stereo not given)	-2.3	9.6	0.2	-0.6	/	/	/
CCOC(=O)c1c(/N=C/c2ccc(C)cc2O)sc2c1CCC2	-0.3	21.5	-3.6	-1.1	/	/	/
O=C(c1ccccc1)c1cccc(NC(=O)c2ccc(Br)o2)c1	-0.5	-3.8	-4.2	18.4*	-1.9	9.9	-4.3
N#Cc1nc(-c2ccccc2F)oc1NCc1ccccc1	2.0	-7.3	-0.6	14.2*	0.4	-1.8	-3.8
Cc1ccc(NC(=O)CSCc2c(C)noc2C)cc1C	-1.1	3.5	-0.2	-1.9	/	/	/
C=CCn1c(N)c(C(=O)NCCC2=CCCCC2)sc1=S	3.9	3.4	1.5	19.0*	4.9	-24.7	-1.0
CC(C)C[C@H]1COc2cc(NCCO)ccc2S(=O)(=O)N1	0.7	-8.8	0.5	2.3	/	/	/
Cc1ccc(S(=O)(=O)NN=C2CC3CCC2(C)C3(C)C)cc1 (stereo not given)	-0.1	-0.4	2.2	17.1*	1.8	-9.0	-3.3
C/C(CC(=O)Nc1ccccn1)=N\NC(=O)c1ccccc1O	-5.3	-21.1	-5.5	37.6*	0.7	-3.6	45.8*
CN(C)c1ccc(NC(=O)C2C3C=CC(C3)C2C(=O)O)cc1 (stereo not given)	20.9*	45.4*	-8.8	49.5*	-2.3	11.5	2.1
SMILES	UHRF1 binding	TDP2 absorb	MBD2 inh	LEDGF integ inh	IN multimer up	TR-FRET interf	LEDGF integ conf
CCn1c(COc2cccc(OC)c2)nnc1SCC(=O)NCC1CCCO1 (stereo not given)	-0.2	4.2	5.3	-3.6	/	/	/
COCCn1cnc2c1c(=O)n(Cc1c(F)cccc1Cl)c(=O)n2Cc1ccccc1	-4.0	8.5	-4.5	6.4	/	/	/
COc1cc(C(=S)N2CCOCC2)cc(OC)c1OC(=O)c1ccc(F)cc1	0.6	-4.6	2.9	-3.6	/	/	/
CCCCNC(=O)c1onc(CSc2ccccc2CC)c1C(=O)O	-2.3	-5.0	5.1	2.5	/	/	/
NC(=S)NN=Cc1nccc2c(N)cccc12	-7.8	2.8	-12.2	20.0*	14.9*	-75.3	17.1*
CCc1ccc2c(c1)C(NC(C)=O)C(=O)N2CCN1CCOCC1 (stereo not given)	-1.8	21.8	-8.9	14.5*	-0.6	3.0	32.7*
CCOC(=O)C1=C(c2ccccc2)N=c2s/c(=C\c3ccco3)c(=O)n2C1c1cccs1 (stereo not given)	8.1	-1.4	5.5	15.7*	1.4	-7.0	22.8*
Cc1ccc(S(=O)(=O)N(C)c2ccccc2C(=O)Nc2c(F)cccc2F)cc1	0.1	6.6	-2.3	36.3*	0.8	-4.0	-6.6
C[C@H]1COc2cc(N3CCCCC3)ccc2S(=O)(=O)N1	4.9	6.3	-2.6	4.1	/	/	/
CC1=NN(c2cccc(C(=O)O)c2)C(=O)/C1=C\C=C/c1ccccc1	-1.5	-8.1	-1.8	15.7*	6.7	-23.6	15.8*
CCOc1ccccc1-n1c(SCC(=O)Nc2nccs2)nnc1-c1ccoc1C	-1.6	-4.1	-2.8	-0.5	/	/	/
COC(=O)/C(C#N)=C/c1ccc(OC(=O)c2ccccn2)cc1	1.3	-1.9	0.1	14.3*	0.5	-2.3	-0.4
COC(=O)[C@H]1CN(C(=O)c2ccccc2)C(=O)N1	-2.4	1.8	2.5	-0.1	/	/	/
COC(=O)CSc1nnc(CNC(=O)c2ccc(S(=O)(=O)N(C)C)cc2)n1C	-3.0	-10.1	-3.0	-2.6	/	/	/
Cc1cc(=O)[nH]c(SCC(=O)NCc2ccco2)n1	8.1	6.1	3.3	19.9*	-1.2	5.9	20.9*
Cc1cc(/C=C2\SC(=S)NC2=O)c(C)[nH]1	4.1	3.9	-0.1	33.9*	12.0*	-42.6	10.0
Cc1ccc(OCC(=O)N(Cc2ccccc2)c2ccccn2)cc1	0.4	-10.1	-4.8	51.9*	-3.7	13.0	-4.7
N#Cc1cc(Cl)c(N2CCOCC2)cc1C#N	13.8	0.8	8.6	-0.9	/	/	/
O=C(Oc1ccc(O)cc1)C12CC3CC(CC(C3)C1)C2	-1.8	-8.4	0.0	5.0	/	/	/
O=C(Nc1ccccc1)c1ccc2nc(-c3ccco3)c(-c3ccco3)nc2c1	6.0	2.8	2.1	16.6*	3.9	-19.6	42.7*
Cc1cc(C(=O)Nn2cnnc2)ccc1[N+](=O)[O-]	3.2	9.2	-3.2	1.7	/	/	/
